Experimental data from ChEMBL document CHEMBL4725245, “The synthesis and biological evaluation of nucleobases/tetrazole hybrid compounds: A new class of phosphodiesterase type 3 (PDE3) inhibitors” (Bioorg Med Chem, 2020).

Assays:
[1] = target: cGMP-inhibited 3',5'-cyclic phosphodiesterase 3A (Homo sapiens, UniProt Q14432); assay: Inhibition of human PDE3A expressed in Sf9 cells using cAMP as substrate after 60 mins by IMAP TR-FRET assay
MCF7 = assay: Antiproliferative activity against human MCF7 cells assessed as growth inhibition after 24 hrs by MTT assay; type: functional, cell-based; conditions: MCF7, 24 h
In short: (§1)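 Cells held in DMEM with 10% heat-inactivated FBS, penicillin and streptomycin at 37 °C, 5% CO2. HeLa seeded at 5000 cells/well or MCF-7 at 10,000 cells/well, grown overnight, then exposed to compounds at 0.0–200.0 µM (two-fold steps) for 24 h. MTT 0.5 mg/mL for 4 h at 37 °C, formazan dissolved in DMSO, absorbance read at 545 nm with 630 nm reference.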

HeLa = assay: Antiproliferative activity against human HeLa cells assessed as reduction in cell viability after 24 hrs by MTT assay; type: functional, cell-based
In short: as §1

cGMP-inhibited 3',5'-cyclic phosphodiesterase 3A, sequence (Q14432 whole entry): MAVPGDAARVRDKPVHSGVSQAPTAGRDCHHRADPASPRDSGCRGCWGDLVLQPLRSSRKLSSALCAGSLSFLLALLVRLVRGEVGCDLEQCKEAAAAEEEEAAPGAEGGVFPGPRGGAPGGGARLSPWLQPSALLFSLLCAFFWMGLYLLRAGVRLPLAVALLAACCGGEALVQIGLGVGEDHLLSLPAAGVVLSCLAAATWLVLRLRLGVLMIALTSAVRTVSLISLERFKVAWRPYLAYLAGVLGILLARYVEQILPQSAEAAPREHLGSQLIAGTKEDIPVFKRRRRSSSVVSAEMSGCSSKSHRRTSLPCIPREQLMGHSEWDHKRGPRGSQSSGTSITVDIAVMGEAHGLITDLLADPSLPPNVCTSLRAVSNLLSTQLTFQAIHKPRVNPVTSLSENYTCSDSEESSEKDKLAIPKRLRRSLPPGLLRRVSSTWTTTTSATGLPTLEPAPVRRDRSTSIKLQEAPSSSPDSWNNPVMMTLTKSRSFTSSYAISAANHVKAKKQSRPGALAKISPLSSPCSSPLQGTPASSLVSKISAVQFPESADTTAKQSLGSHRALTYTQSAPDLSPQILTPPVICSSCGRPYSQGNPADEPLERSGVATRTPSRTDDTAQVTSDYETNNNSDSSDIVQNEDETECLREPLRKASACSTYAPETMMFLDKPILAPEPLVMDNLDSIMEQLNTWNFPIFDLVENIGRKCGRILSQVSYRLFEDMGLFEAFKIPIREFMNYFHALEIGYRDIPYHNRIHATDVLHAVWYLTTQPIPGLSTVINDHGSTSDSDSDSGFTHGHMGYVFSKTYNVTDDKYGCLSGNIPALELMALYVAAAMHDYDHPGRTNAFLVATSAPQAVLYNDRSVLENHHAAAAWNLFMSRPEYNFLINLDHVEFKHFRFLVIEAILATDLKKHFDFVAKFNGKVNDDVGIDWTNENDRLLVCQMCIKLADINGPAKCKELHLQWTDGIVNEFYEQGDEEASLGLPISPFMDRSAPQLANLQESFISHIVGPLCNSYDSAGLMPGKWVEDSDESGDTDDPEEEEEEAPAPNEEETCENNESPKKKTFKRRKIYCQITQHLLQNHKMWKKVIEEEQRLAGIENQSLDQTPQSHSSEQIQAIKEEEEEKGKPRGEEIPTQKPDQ

| Structure (SMILES) | IC50 [1] [nM] | IC50 (MCF7) [µM] | IC50 (HeLa) [µM] |
| --- | --- | --- | --- |
| CN(Cc1cnc2nc(N)nc(N)c2n1)c1ccc(C(=O)N[C@@H](CCC(=O)O)C(=O)O)cc1 [METHOTREXATE] |  | 49.2 | 27.9 |
| O=c1ccnc(SCCCCOc2ccc(-c3nnn[nH]3)cc2)[nH]1 | 5.13 | 68.4 | 50.6 |
| O=c1ccnc(SCCCOc2ccc(-c3nnn[nH]3)cc2)[nH]1 |  | 80.7 | 57.7 |
| Nc1nc2c(ncn2CCCCOc2ccc(-c3nnn[nH]3)cc2)c(=O)[nH]1 |  | 90.5 | 68 |
| Cn1c(=O)c2c(ncn2CCCOc2ccc(-c3nnn[nH]3)cc2)n(C)c1=O | 5.83 | 74.7 | 55.3 |
| O=C1CCc2cc(OCCCCc3nnnn3C3CCCCC3)ccc2N1 [CILOSTAZOL] | 3.89 |  |  |
| Cn1c(=O)c2c(ncn2CCCCOc2ccc(-c3nnn[nH]3)cc2)n(C)c1=O |  | 59.5 | 45.1 |

Continued by falling IC50 (MCF7), values first:

| IC50 [1] [nM] | IC50 (MCF7) [µM] | IC50 (HeLa) [µM] | Structure (SMILES) |
| --- | --- | --- | --- |
|  | 76 | 63.3 | O=c1cnn(CCCCOc2ccc(-c3nnn[nH]3)cc2)c(=O)[nH]1 |
|  | 73.7 | 59.9 | Cn1cnc2c1c(=O)n(CCCCOc1ccc(-c3nnn[nH]3)cc1)c(=O)n2C |
|  | 73.3 | 61.1 | Cn1cnc2c1c(=O)n(CCCOc1ccc(-c3nnn[nH]3)cc1)c(=O)n2C |
|  | 65.6 | 49.3 | O=c1cnn(CCCOc2ccc(-c3nnn[nH]3)cc2)c(=O)[nH]1 |
| 3.91 | 54.5 | 38.4 | Nc1ncnc2c1ncn2CCCCOc1ccc(-c2nnn[nH]2)cc1 |
|  | 54 | 38.9 | O=c1ccn(CCCOc2ccc(-c3nnn[nH]3)cc2)c(=O)[nH]1 |
|  | 35.8 | 25.6 | O=c1ccn(CCCCOc2ccc(-c3nnn[nH]3)cc2)c(=O)[nH]1 |
|  | 29.4 | 21.1 | Nc1ncnc2c1ncn2CCCOc1ccc(-c2nnn[nH]2)cc1 |
|  | 25.7 | 18.4 | Nc1nc2c(ncn2CCCOc2ccc(-c3nnn[nH]3)cc2)c(=O)[nH]1 |
